Data: ChEMBL document CHEMBL4138310 (J Med Chem, 2018)

Legend:
[1] = system: Human immunodeficiency virus 1; experiment: Antiviral activity against wild-type HIV1 pNL4-3 infected in human MT4 cells assessed as inhibition of virus-induced cytopathic effect after 5 days in presence of 50 % of human serum by MTT assay; assay type: functional, organism-based; settings: Human immunodeficiency virus 1, pNL4-3, MT4, 120 h
Summary of the method: (§1)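 MT-4 cells inoculated with HIV-1 pNL4-3, then given an equal volume of compound at several concentrations in 1% DMSO solution with 10% FBS. Incubated 5 days at 37 °C in CO2, in triplicate. MTT read by optical density, percent reduction of cytopathic effect calculated, and EC50 fitted to the median-effect equation. Values averaged over n = 3; the 50% human serum condition was run alongside.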

[2] = target: Protease (Human immunodeficiency virus 1) (UniProt Q9YQ12); experiment: Inhibition of recombinant HIV1 protease at 1 nM using H-Lys-Ala-Arg-Val-Tyr-Phe(p-NO2)-Glu-Ala-Nle-NH2 as substrate preincubated for 5 mins followed by substrate addition measured after 3 hrs by fluorescence-based assay
Summary of the method: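 Recombinant HIV-1 protease (40 ng/mL stock in pH 5.0 acetate/EDTA/NaCl/2-mercaptoethanol/NP-40/glycerol) mixed with inhibitor (10 nM solution in DMSO) in 200 mM MES-NaOH pH 5.5 with 2 mM DTT, 2 mM EDTA and 1 M NaCl. Preincubated 5 min at 37 °C, then 1.0 mM substrate solution added and incubated 3 h at 37 °C. Stopped with 1 N HCl. The Lys-Ala-Arg-Val-Tyr-OH product was quantified by RP-HPLC with fluorescence (Ex 275, Em 305 nm). Single determination.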

[3] = system: Human immunodeficiency virus 1; experiment: Antiviral activity against wild-type HIV1 pNL4-3 infected in human MT4 cells assessed as inhibition of virus-induced cytopathic effect after 5 days in absence of human serum by MTT assay; assay type: functional, organism-based; settings: Human immunodeficiency virus 1, pNL4-3, MT4, 120 h; summary of the method: as §1
[4] = system: Human immunodeficiency virus 1; experiment: Ratio of EC50 for wild-type HIV1 pNL4-3 infected in human MT4 in presence of 50% of human serum to EC50 for wild-type HIV-1 pNL4-3 infected in human MT4 in absence of human serum; assay type: functional
Summary of the method: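 Serum binding effect calculated as the pNL4-3 EC50 in 50% human serum divided by the EC50 in 0% serum, using MT-4 cytopathic-effect MTT assays run for 5 days at 37 °C.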

[5] = Ratio of EC50 for inhibition of protease L10F/V32I/M46I/I47V/Q58E/I84V mutant in HIV1 A17 infected in human MT4 cells to EC50 for wild-type HIV-1 pNL4-3 infected in human MT4 cells; assay type: functional, Human immunodeficiency virus 1
Summary of the method: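 Ratio of EC50 values from MT-4 cytopathic-effect MTT assays (5 days, 37 °C, triplicate, median-effect fit). Numerator is LPV-resistant strain A1711, denominator is wild-type HIV-1 pNL4-3.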

[6] = Cytotoxicity against human MT4 cells after 5 days by MTT assay; assay type: cell-based; settings: read-out: TD50
Summary of the method: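 Uninfected MT-4 cells given compound at several concentrations in 1% DMSO solution with 10% FBS. Incubated 5 days at 37 °C in CO2, in triplicate. Viability read by MTT optical density, with TD50 taken as the cytotoxic measure.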

[7] = system: Human immunodeficiency virus 1; experiment: Antiviral activity against wild-type HIV1 3B infected in human MT4 cells assessed as inhibition of virus-induced cytopathic effect after 5 days in presence of 50 % of human serum by MTT assay; assay type: functional, organism-based; settings: Human immunodeficiency virus 1, 3B, MT4, 120 h
[8] = system: Human immunodeficiency virus 1; experiment: Ratio of EC50 for wild-type HIV1 3B infected in human MT4 in presence of 50% of huma serum to EC50 for wild-type HIV-1 pNL4-3 infected in human MT4 in absence of human serum; assay type: functional
Summary of the method: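 Serum binding effect: EC50 measured with 50% human serum divided by EC50 measured without serum. Each EC50 came from protection of MT-4 cells from HIV-induced cytopathic effect. Infected cells were exposed to several compound concentrations in 1% DMSO with 10% FBS for 5 days at 37 °C in triplicate, read by MTT optical density, and fitted to a median-effect equation.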

[9] = Ratio of EC50 for inhibition of HIV1 A17 protease L10F/V32I/M46I/I47V/Q58E/I84V mutant infected in human MT4 cells to EC50 for wild-type HIV-1 3B infected in human MT4 cells; assay type: functional, Human immunodeficiency virus 1
[10] = system: Human immunodeficiency virus 1; experiment: Antiviral activity against wild-type HIV1 3B infected in human MT4 cells assessed as inhibition of virus-induced cytopathic effect after 5 days by MTT assay; assay type: functional, organism-based; settings: Human immunodeficiency virus 1, 3B, MT4, 120 h
[11] = system: Human immunodeficiency virus 1; experiment: Antiviral activity against wild-type HIV1 3B infected in human MT4 cells assessed as inhibition of virus-induced cytopathic effect after 5 days in absence of human serum by MTT assay; assay type: functional, organism-based; settings: Human immunodeficiency virus 1, 3B, MT4, 120 h
[12] = system: Human immunodeficiency virus 1; experiment: Ratio of EC50 for wild-type HIV1 3B infected in human MT4 in presence of 50% of huma serum to EC50 for wild-type HIV-1 3B infected in human MT4 in absence of human serum; assay type: functional
[13] = system: Human immunodeficiency virus 1; experiment: Antiviral activity against wild-type HIV1 pNL4-3 infected in CMVdeltaR8.91 transfected 293T cells after 48 hrs by lentiviral vector-based luciferase reporter gene assay; assay type: functional, organism-based; settings: Human immunodeficiency virus 1, pNL4-3, HEK-293T
Summary of the method: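 pNL4-3-based luciferase reporter lentiviral vector made by transfecting 293T cells with pCMV-ΔR8.91 (wild-type or V32I/L33F/I54M/V82I or V32I/L33F/I54M/I84V protease) plus luciferase transfer and envelope plasmids, with or without inhibitor. After 48 h, fresh 293T cells infected with vector. IC50 for suppression of luciferase transduction taken from dose-response curve.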

SMILES | EC50 [1] [nM] | inhibition [2] [%] | EC50 [3] [nM] | Ratio EC50 [4] | also measured
CN(C)c1cccc(OCC(=O)N[C@H](C(=O)N[C@@H](Cc2ccccc2)[C@H](O)C(=O)N2CSC(C)(C)[C@H]2C(=O)N[C@H]2CCc3ccccc32)[C@H]2CCOC2)c1 | 30 | 97 | 5 | 6 | 
Cc1cccc(C)c1CNC(=O)[C@H]1N(C(=O)[C@@H](O)[C@H](Cc2ccccc2)NC(=O)[C@@H](NC(=O)c2cc3ccccc3o2)[C@H]2CCOC2)CSC1(C)C | 90 | 97 | 12 | 7.5 | Ratio EC50 [5]: 57; CC50 at 120 h [6]: 38000 nM
CN(C)c1cccc(OCC(=O)N[C@H](C(=O)N[C@@H](Cc2ccccc2)[C@H](O)C(=O)N2CSC(C)(C)[C@H]2C(=O)NC/C=C\CO)[C@H]2CCOC2)c1 | 2050 | 94 | 567 | 3.6 | 
Cc1cccc(C)c1CNC(=O)[C@H]1N(C(=O)[C@@H](O)[C@H](Cc2ccccc2)NC(=O)[C@@H](NC(=O)COc2cccc3cnccc23)[C@H]2CCOC2)CSC1(C)C | 143 | 98 | 60 | 2.4 | 
Cc1ccccc1CNC(=O)[C@H]1N(C(=O)[C@@H](O)[C@H](Cc2ccccc2)NC(=O)c2cccc(O)c2C)CSC1(C)C |  | 48 | 60 |  | EC50 [7]: 114 nM; Ratio EC50 [5]: 46; Ratio EC50 [8]: 2; CC50 at 120 h [6]: 23000 nM
COc1cccc2cc(C(=O)N[C@H](C(=O)N[C@@H](Cc3ccccc3)[C@H](O)C(=O)N3CSC(C)(C)[C@H]3C(=O)NCc3c(C)cccc3C)C(C)C)oc12 |  | 95 |  |  | Ratio EC50 [9]: >103; EC50 [10]: < 3 nM
Cc1ccccc1CNC(=O)[C@H]1N(C(=O)[C@@H](O)[C@H](Cc2ccccc2)NC(=O)[C@@H](NC(=O)c2cnc3ccccc3n2)[C@@H]2CCOC2)CSC1(C)C | 131 | 86 | 12 | 11 | 
Cc1ccccc1CNC(=O)[C@H]1N(C(=O)[C@@H](O)[C@H](Cc2ccccc2)NC(=O)[C@@H](NC(=O)c2ccc3ccccc3n2)[C@@H]2CCOC2)CSC1(C)C | 602 | 69 | 26 | 23 | 
CSC[C@H](NC(=O)COc1cccc2cnccc12)C(=O)N[C@@H](Cc1ccccc1)[C@H](O)C(=O)N1CSC[C@H]1C(=O)NC(C)(C)C |  | 14 |  |  | EC50 [7]: 2880 nM; EC50 [11]: 176 nM; Ratio EC50 [12]: 16
CN(C)c1cccc(OCC(=O)N[C@H](C(=O)N[C@@H](Cc2ccccc2)[C@H](O)C(=O)N2CSC(C)(C)[C@H]2C(=O)N[C@H]2c3ccccc3C[C@H]2O)[C@H]2CCOC2)c1 | 79 | 95 | 4 | 20 | 
Cc1cccc(C)c1CNC(=O)[C@H]1N(C(=O)[C@@H](O)[C@H](Cc2ccccc2)NC(=O)[C@H](CC(N)=O)NC(=O)c2cc3ccccc3o2)CSC1(C)C |  | 97 |  |  | Ratio EC50 [9]: 1.6; EC50 [10]: 38 nM
Cc1cccc(C)c1CNC(=O)[C@H]1N(C(=O)[C@@H](O)[C@H](Cc2ccccc2)NC(=O)[C@@H](NC(=O)c2cc3ccccc3o2)C(C)C)CSC1(C)C |  | 93 |  |  | Ratio EC50 [9]: 61; EC50 [10]: 18 nM
C=C(C)CNC(=O)[C@H]1N(C(=O)[C@@H](O)[C@H](Cc2ccccc2)NC(=O)[C@@H](NC(=O)COc2cccc(N(C)C)c2)[C@H]2CCOC2)CSC1(C)C | 49 | 97 | 7 | 7 | 
Cc1cccc(C)c1CNC(=O)[C@H]1N(C(=O)[C@@H](O)[C@H](Cc2ccccc2)NC(=O)[C@@H](NC(=O)c2cc(=O)c3ccccc3o2)[C@H]2CCOC2)CSC1(C)C | 115 | 98 | 5 | 23 | 
CN(C)c1cccc(OCC(=O)N[C@H](C(=O)N[C@@H](Cc2ccccc2)[C@H](O)C(=O)N2CSC(C)(C)[C@H]2C(=O)NC2CCCC2)[C@H]2CCOC2)c1 | 103 | 93 | 10 | 10 | 
Cc1cccc(C)c1CNC(=O)[C@H]1N(C(=O)[C@@H](O)[C@H](Cc2ccccc2)NC(=O)[C@@H](NC(=O)COc2cccc(N(C)C)c2)[C@H]2CCOC2)CSC1(C)C | 15 | 97 | < 3 | >5 | Ratio EC50 [5]: >55; CC50 at 120 h [6]: 60000 nM
Cc1ccccc1CNC(=O)[C@H]1N(C(=O)[C@@H](O)[C@H](Cc2ccccc2)NC(=O)[C@@H](NC(=O)c2cnc3ccccc3n2)[C@H]2CCOC2)CSC1(C)C | 84 | 97 | 4 | 21 | Ratio EC50 [5]: 24; CC50 at 120 h [6]: 10000 nM
COc1cccc2cc(C(=O)N[C@@H](CC(N)=O)C(=O)N[C@@H](Cc3ccccc3)[C@H](O)C(=O)N3CSC(C)(C)[C@H]3C(=O)NCc3c(C)cccc3C)oc12 |  | 96 | 60 |  | Ratio EC50 [5]: 1.4
Cc1cccc(C)c1OCC(=O)N[C@@H](Cc1ccccc1)[C@@H](O)C[C@H](Cc1ccccc1)NC(=O)[C@H](C(C)C)N1CCCNC1=O [LOPINAVIR] |  |  |  |  | CC50 at 120 h [6]: > 10000 nM
Cc1cccc(C)c1CNC(=O)[C@H]1N(C(=O)[C@@H](O)[C@H](Cc2ccccc2)NC(=O)[C@@H](NC(=O)COc2cccc(Nc3ccccc3)c2)[C@H]2CCOC2)CSC1(C)C | 103 | 93 | 5 | 21 | Ratio EC50 [5]: 45; CC50 at 120 h [6]: 39000 nM
C=CCNC(=O)[C@H]1N(C(=O)[C@@H](O)[C@H](Cc2ccccc2)NC(=O)[C@@H](NC(=O)COc2cccc(N(C)C)c2)[C@H]2CCOC2)CSC1(C)C | 190 | 95 | 8 | 24 | 
CC(C)CN(C[C@@H](O)[C@H](Cc1ccccc1)NC(=O)O[C@H]1CO[C@H]2OCC[C@H]21)S(=O)(=O)c1ccc(N)cc1 |  |  |  |  | EC50 [13]: 0.82 nM
Cc1ccccc1CNC(=O)[C@H]1N(C(=O)[C@@H](O)[C@H](Cc2ccccc2)NC(=O)[C@@H](NC(=O)c2ccc3ccccc3n2)[C@H]2CCOC2)CSC1(C)C | 411 | 96 | < 3 | >137 | 
Cc1ccccc1CNC(=O)[C@H]1N(C(=O)[C@@H](O)[C@H](Cc2ccccc2)NC(=O)[C@@H](NC(=O)COc2cccc3cnccc23)[C@H]2CCOC2)CSC1(C)C | 4350 | 97 | 21 | 207 | 
